Common to all, as to type: functional
The subject of assay [1] is Plasmodium falciparum. The assay can be described thus: Relative activity against Plasmodium falciparum D6 compared to artemisinin as IC50 ratio.
Assay [2] has as its system Plasmodium falciparum. The assay can be described thus: Relative activity against Plasmodium falciparum W-2 compared to of IC50 value of artemisinin as IC50 ratio.
For assay [3], the system named is Plasmodium falciparum. The assay is described as follows: Relative activity against Plasmodium falciparum D6 compared to arteether as IC50 ratio.
Assay [4] has as its system Plasmodium falciparum. The assay is described as follows: Relative activity against Plasmodium falciparum W2 compared to arteether as IC50 ratio.
In assay [5] the test system is Plasmodium falciparum. The assay is described as follows: Relative activity against Plasmodium falciparum FCR3 compared to artemisinin as IC50 ratio. An outline of the steps: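 In vitro screen of P. falciparum strain FCR3 cultures by a modified Desjardins method. The value is the ratio of artemisinin activity to that of each fluorinated derivative.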

As for `CCO[C@H]1O[C@@H]2O[C@@]3(C)CC[C@H]4[C@H](C)C(F)(F)C[C@@H]([C@H]1C)C24OO3` (single isomer, unassigned), the Ratio in the assay on Plasmodium falciparum [1] is given as 1.4; in the assay with Plasmodium falciparum [2], 1.2; in the assay on Plasmodium falciparum [3], 0.5; in the assay on Plasmodium falciparum [4], 0.8.
For `C[C@H]1[C@@H](CC(C)(F)F)O[C@@H]2O[C@@]3(C)CC[C@H]4[C@H](C)CC[C@@H]1[C@@]24OO3` the same measures were 1.2, 0.5, 0.4 and 0.3.
On to `C[C@@H]1CC[C@H]2[C@@](C)(O)[C@@H](OCc3ccccc3F)O[C@@H]3O[C@@]4(C)CC[C@@H]1[C@]32OO4`, for which the Ratio in the assay with Plasmodium falciparum [5] stood at 0.11.
With `CCO[C@H]1O[C@@H]2O[C@@]3(C)CC[C@H]4[C@H](C)C(=O)C[C@@H]([C@H]1C)[C@@]24OO3`, the Ratio with Plasmodium falciparum [1] amounted to 0.5; in the assay with Plasmodium falciparum [2], 1.2; in the assay with Plasmodium falciparum [3], 0.05; with Plasmodium falciparum [4], 0.6.
As for `C[C@@H]1CC[C@H]2[C@](C)(O)[C@@H](OCC(F)(F)F)O[C@@H]3O[C@@]4(C)CC[C@@H]1[C@]32OO4`, the Ratio was found to be 1.8 in the assay on Plasmodium falciparum [1] and 1.5 in the assay on Plasmodium falciparum [2].
The like results for `C[C@@H]1CC[C@H]2[C@@](C)(O)[C@@H](OCC(F)(F)F)O[C@@H]3O[C@@]4(C)CC[C@@H]1[C@]32OO4` were, in that order, 0.15 and 0.14.
For `CCO[C@H]1O[C@@H]2O[C@@]3(C)CC[C@H]4[C@H](C(F)F)CC[C@@H]([C@H]1C)[C@@]24OO3`, the Ratio in the assay with Plasmodium falciparum [1] is on record as 1; with Plasmodium falciparum [2], 2; with Plasmodium falciparum [3], 0.3; in the assay with Plasmodium falciparum [4], 1.5.
As for `C[C@@H]1CC[C@H]2[C@@](C)(O)[C@@H](OCc3c(F)c(F)c(F)c(F)c3F)O[C@@H]3O[C@@]4(C)CC[C@@H]1[C@]32OO4`, the Ratio with Plasmodium falciparum [5] was 0.1.
Take `CCO[C@H]1O[C@@H]2O[C@@]3(C)CC[C@H]4[C@H](C)CC[C@@H]([C@@]1(C)O)[C@@]24OO3`: the Ratio in the assay with Plasmodium falciparum [1] came out at 0.08; in the assay with Plasmodium falciparum [2], 0.06.
For `C[C@H]1[C@@H](OCc2ccc(F)cc2)O[C@@H]2O[C@@]3(C)CC[C@H]4[C@H](C)CC[C@@H]1[C@@]24OO3`, in the assay with Plasmodium falciparum [5], the Ratio was determined as 0.04.
Turning to `CCO[C@H]1O[C@@H]2O[C@@]3(C)CC[C@H]4[C@H](C=O)CC[C@@H]([C@H]1C)[C@@]24OO3`, the Ratio is 1.2 in the assay with Plasmodium falciparum [1], 1.4 in the assay on Plasmodium falciparum [2], 0.1 in the assay with Plasmodium falciparum [3] and 0.8 in the assay with Plasmodium falciparum [4].
Consider `C[C@@H]1CC[C@H]2[C@@](C)(O)[C@@H](OCc3cccc(F)c3)O[C@@H]3O[C@@]4(C)CC[C@@H]1[C@]32OO4`, for which the Ratio in the assay with Plasmodium falciparum [5] came out at 0.11.
Consider `CCO[C@H]1O[C@@H]2O[C@@]3(C)CC[C@H]4C(C)=C(F)C[C@@H]([C@H]1C)[C@@]24OO3`, for which the Ratio in the assay on Plasmodium falciparum [1] worked out at 0.6; in the assay on Plasmodium falciparum [2], 0.5; in the assay with Plasmodium falciparum [3], 0.2; with Plasmodium falciparum [4], 0.3.
Regarding `C[C@H]1[C@@H](CC(F)F)O[C@@H]2O[C@@]3(C)CC[C@H]4[C@H](C)CC[C@@H]1[C@@]24OO3`, the Ratio in the assay on Plasmodium falciparum [1] was 3.8; in the assay on Plasmodium falciparum [2], 1.1; in the assay with Plasmodium falciparum [3], 1.3; with Plasmodium falciparum [4] it was 0.73.
`CCO[C@H]1O[C@@H]2O[C@@]3(C)CC[C@H]4[C@H](C)CC[C@@H]([C@]1(C)O)[C@@]24OO3`: the Ratio is given as 0.45 in the assay with Plasmodium falciparum [1] and 0.3 in the assay with Plasmodium falciparum [2].
On to `C[C@@H]1CC[C@H]2[C@@](C)(O)[C@@H](OCc3ccc(F)cc3)O[C@@H]3O[C@@]4(C)CC[C@@H]1[C@]32OO4`, for which the Ratio in the assay on Plasmodium falciparum [5] came to 0.1.
